Results as given in PMC3855444 (Bioorganic & medicinal chemistry, 2013).

test system: hepatitis C virus (JFH-1); assay type: cell-based; details: Huh7.5.1 cells infected with JFH-1 (MOI 0.05), HCV core protein at 72 h
How it was run: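 Huh7.5.1 cells (150,000 per well) were plated and infected with JFH-1 the next day at 0.05 focus forming units per cell. After 5 h the inoculum was replaced with fresh medium containing test compound at three concentrations chosen from the 72 h ATP-based cytotoxicity data. Lysates were harvested 72 h later, loaded at equal total protein, and probed for HCV core by Western blot.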

| SMILES | anti-HCV activity upon methylation relative to the corresponding parent compound |
| --- | --- |
| COc1cc(O)c2c(c1)O[C@H](c1cc(O)c3c(c1)[C@@H](CO)[C@H](c1ccc(O)c(OC)c1)O3)[C@@H](O)C2=O [compound 10, 7-O-Methylsilychristin] | improved anti-HCV activity |
| COc1cc(O)c2c(c1)O[C@H](c1ccc3c(c1)O[C@@H](CO)[C@H](c1ccc(O)c(OC)c1)O3)[C@@H](O)C2=O [compound 8, 7-O-Methylisosilybin B] | slight enhancement |
| COc1cc(O)c2c(c1)O[C@H](c1ccc3c(c1)O[C@H](CO)[C@@H](c1ccc(O)c(OC)c1)O3)[C@@H](O)C2=O [compound 6, 7-O-Methylisosilybin A] | reduced |
| COc1cc(O)c2c(c1)O[C@H](c1ccc(O)c3c1[C@@H](CO)[C@H](c1ccc(O)c(OC)c1)O3)[C@@H](O)C2=O [compound 12, 7-O-Methylisosilychristin] | improved anti-HCV activity |
| COc1cc(O)c2c(c1)O[C@H](c1ccc3c(c1)O[C@@H](c1ccc(O)c(OC)c1)[C@H](CO)O3)[C@@H](O)C2=O [compound 4, 7-O-Methylsilybin B] | reduced |
| COc1cc(O)c2c(c1)O[C@H](c1ccc3c(c1)O[C@H](c1ccc(O)c(OC)c1)[C@@H](CO)O3)[C@@H](O)C2=O [compound 2, 7-O-Methylsilybin A] | retained |

test system: UDP-glucuronosyltransferase (UGT); assay type: in vitro ADME, human; details: 100 μM, HLM

| SMILES | inhibition of UGT activity, parent versus methylated analogue, in words |
| --- | --- |
| COc1cc(O)c2c(c1)O[C@H](c1ccc(O)c3c1[C@@H](CO)[C@H](c1ccc(O)c(OC)c1)O3)[C@@H](O)C2=O [compound 12, 7-O-Methylisosilychristin] | more potent than isosilychristin (11) |
